8 molecules from ChEMBL document CHEMBL1125603, “2-Chloro-1-(2,4-dichlorophenyl)-3-(1H-imidazol-1-yl)-2-phenylpropan-1-one hydrochloride, a novel, nonmutagenic antibacterial with specific activity against anaerobic bacteria” (1991) can be followed below.

Values after ≈ are worked out from the molar mass of the structure shown.

What all share (assay type): functional
For one test, the system named is Escherichia coli. Kind of test: Minimum inhibitory concentration against Escherichia coli(ATCC 25922)(in vitro). The procedure, abridged:
(§1)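 Broth microdilution: drug stock of 200 μg/mL in 20% polyethylene glycol 200/water, serially diluted 2-fold in the wells to final concentrations of 0.8–100 μg/mL. Final inoculum was 10⁸ organisms/mL. Plates were held at 37 °C for 48 h, in an anaerobic chamber for anaerobes or a conventional incubator for aerobes. MIC was then read.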

For test [1], the system named is Bacteroides fragilis. In words: Minimum inhibitory concentration against Bacteroides fragilis(NCTC 9343)(in vitro). The procedure, abridged:
as §1

Test [2] relates to Clostridium perfringens. Kind of test: Minimum inhibitory concentration against Clostridium perfringens (NCTC 523)(in vitro). The procedure, abridged:
(§2)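 Broth microdilution MIC in 96-well plates. Drugs dissolved in 20% polyethylene glycol 200/water (stock 200 μg/mL), then serially diluted 2-fold in the wells to final concentrations of 0.8–100 μg/mL. Final inoculum 10⁸ organisms/mL. Plates incubated 48 h at 37 °C in an anaerobic chamber before the MIC was read.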

The test system of test [3] is Peptostreptococcus anaerobius. Kind of test: Minimum inhibitory concentration against Peptostreptococcus anaerobius(in vitro). In a few lines:
as §1

Another test deals with Finegoldia magna. In words: Minimum inhibitory concentration against Peptococcus magnus(in vitro). In a few lines: as §1
Test [4] relates to Bacteroides fragilis. In words: Minimum inhibitory concentration against Bacteroides fragilis(NCTC 10581)(in vitro). The procedure, abridged:
as §1

In a further test the test system is Klebsiella pneumoniae. In words: Minimum inhibitory concentration against Klebsiella pneumoniae (ATCC 13883)(in vitro). The procedure, abridged:
as §1

In test [5] the test system is Clostridium perfringens. Kind of test: Minimum inhibitory concentration against Clostridium perfringens (NCTC 8237)(in vitro). The procedure, abridged:
as §2

The subject of test [6] is Cutibacterium acnes. In words: Minimum inhibitory concentration against Propionibacterium acnes(NCTC 737)(in vitro). In a few lines: as §1
The next test relates to Streptococcus pyogenes. Kind of test: Minimum inhibitory concentration against Streptococcus pyogenes(ATCC 19615)(in vitro). In a few lines: as §1
In the next test the test system is Staphylococcus aureus. In words: Minimum inhibitory concentration against Staphylococcus aureus(ATCC 25923)(in vitro). The procedure, abridged:
as §1

For a further test, the system named is Proteus vulgaris. In words: Minimum inhibitory concentration against Proteus vulgaris(ATCC 13315)(in vitro). The procedure, abridged:
as §1

The subject of another test is Pseudomonas aeruginosa. Kind of test: Minimum inhibitory concentration against Pseudomonas aeruginosa (ATCC 27853)(in vitro). The procedure, abridged:
as §1

Test [7] deals with Bacteroides fragilis. In words: Minimum inhibitory concentration against Bacteroides fragilis (WSI)(in vitro). The procedure, abridged: as §1
In test [8] the test system is Bacteroides fragilis. Kind of test: Minimum inhibitory concentration against Bacteroides fragilis (MZ-R)(in vitro). In a few lines: as §1
In test [9] the test system is Cutibacterium acnes. In words: Minimum inhibitory concentration against Propionibacterium acnes(NCTC 7337)(in vitro). The procedure, abridged:
as §1

The subject of test [10] is Fusobacterium necrophorum. Kind of test: Minimum inhibitory concentration against Fusobacterium necrophorum (ATCC 11295)(in vitro). In a few lines:
as §1

Test [11] relates to Bacteroides fragilis. In words: Minimum inhibitory concentration against Bacteroides fragilis(NCTC 9344)(in vitro). The procedure, abridged:
as §1

For a further test, the system named is Anaerococcus prevotii. In words: Minimum inhibitory concentration against Peptococcus prevotti(in vitro). The procedure, abridged:
as §1

With `O=C(c1ccc(Cl)cc1Cl)C(Cl)(Cn1ccnc1)c1ccccc1` (stereo unspecified), the MIC was > 100 µg/mL with Escherichia coli; < 0.8 µg/mL in the test with Bacteroides fragilis [1]; < 0.8 µg/mL in the test with Clostridium perfringens [2]; < 0.8 µg/mL in test [3]; < 0.8 µg/mL with Finegoldia magna; < 0.8 µg/mL against Bacteroides fragilis [4]. In addition, the MIC with Klebsiella pneumoniae was > 100 µg/mL; in the test with Clostridium perfringens [5], < 0.8 µg/mL; against Cutibacterium acnes [6] it was < 0.8 µg/mL; against Streptococcus pyogenes, 1.5 µg/mL (≈ 3.95 µM); against Staphylococcus aureus, 25 µg/mL (≈ 65.8 µM); against Proteus vulgaris, > 100 µg/mL. Moreover, the MIC in the test with Pseudomonas aeruginosa is > 100 µg/mL; against Bacteroides fragilis [7] it was < 0.8 µg/mL; against Bacteroides fragilis [8], < 0.8 µg/mL; with Cutibacterium acnes [9], < 0.8 µg/mL; in [10], < 0.8 µg/mL; against Bacteroides fragilis [11], < 0.8 µg/mL. The MIC against Anaerococcus prevotii was < 0.8 µg/mL.

As for `O=C(c1ccc(Cl)cc1Cl)C(Br)(Cn1ccnc1)c1ccccc1` (stereo unspecified), the MIC against Escherichia coli is > 100 µg/mL; against Bacteroides fragilis [1] it was < 0.8 µg/mL; in the test with Clostridium perfringens [2] it was < 0.8 µg/mL; in test [3], 1.5 µg/mL (≈ 3.54 µM); against Finegoldia magna it was 1.5 µg/mL (≈ 3.54 µM); in the test with Bacteroides fragilis [4], < 0.8 µg/mL. Moreover, the MIC against Klebsiella pneumoniae was > 100 µg/mL; in the test with Clostridium perfringens [5], < 0.8 µg/mL; against Cutibacterium acnes [6], < 0.8 µg/mL; in the test with Streptococcus pyogenes it was < 0.8 µg/mL; in the test on Staphylococcus aureus, 1.5 µg/mL (≈ 3.54 µM); with Proteus vulgaris, 12.5 µg/mL (≈ 29.5 µM). Besides, the minimal inhibitory concentration (MIC) in the test on Pseudomonas aeruginosa is > 100 µg/mL; against Bacteroides fragilis [7], < 0.8 µg/mL; in the test on Bacteroides fragilis [8], < 0.8 µg/mL; with Cutibacterium acnes [9], < 0.8 µg/mL; in [10], < 0.8 µg/mL; against Bacteroides fragilis [11], < 0.8 µg/mL. Besides, the lowest concentration to inhibit growth with Anaerococcus prevotii (MIC) was 1.5 µg/mL (≈ 3.54 µM).

Turning to POLYMYXIN B, the MIC in the test on Escherichia coli was < 0.8 µg/mL; against Klebsiella pneumoniae, < 0.8 µg/mL; in the test on Streptococcus pyogenes, 1.5 µg/mL; with Staphylococcus aureus, 25 µg/mL; against Proteus vulgaris it was 1.5 µg/mL; with Pseudomonas aeruginosa, 3.1 µg/mL.

As for `Cc1ncc([N+](=O)[O-])n1CCO` [METRONIDAZOLE], the minimum inhibitory concentration (MIC) (against Bacteroides fragilis [1]; with Clostridium perfringens [2]; in [3]; against Finegoldia magna; in the test on Bacteroides fragilis [4]; against Clostridium perfringens [5]) was < 0.8 µg/mL throughout. The minimum inhibitory concentration (MIC) against Cutibacterium acnes [6] was > 100 µg/mL; against Bacteroides fragilis [7] it was 1.5 µg/mL (≈ 8.76 µM); against Bacteroides fragilis [8] it was 6.2 µg/mL (≈ 36.2 µM); with Cutibacterium acnes [9] it was > 100 µg/mL; in test [10], < 0.8 µg/mL; against Bacteroides fragilis [11], < 0.8 µg/mL. In the test with Anaerococcus prevotii, this molecule came in with an MIC of 1.5 µg/mL (≈ 8.76 µM).

Turning to `O=C(c1ccc(Cl)cc1Cl)C(Cn1ccnc1)c1ccccc1` (stereo unspecified), the MIC with Escherichia coli is > 100 µg/mL; against Bacteroides fragilis [1], < 0.8 µg/mL; against Clostridium perfringens [2], < 0.8 µg/mL; in [3] it was < 0.8 µg/mL; in the test on Finegoldia magna, < 0.8 µg/mL; in the test on Bacteroides fragilis [4] it was < 0.8 µg/mL. The minimal inhibitory concentration (MIC) against Klebsiella pneumoniae is > 100 µg/mL; in the test with Clostridium perfringens [5], < 0.8 µg/mL; against Cutibacterium acnes [6], < 0.8 µg/mL; in the test with Streptococcus pyogenes, < 0.8 µg/mL; with Staphylococcus aureus, < 0.8 µg/mL; in the test on Proteus vulgaris, 6.2 µg/mL (≈ 18 µM). In addition, the MIC in the test on Pseudomonas aeruginosa is > 100 µg/mL; against Bacteroides fragilis [7], < 0.8 µg/mL; in the test on Bacteroides fragilis [8], < 0.8 µg/mL; against Cutibacterium acnes [9] it was < 0.8 µg/mL; in [10], < 0.8 µg/mL; with Bacteroides fragilis [11] it was < 0.8 µg/mL. Moreover, in the test with Anaerococcus prevotii, the MIC was < 0.8 µg/mL.

Regarding `O=C(c1ccc(Cl)cc1Cl)C(O)(Cn1ccnc1)c1ccccc1` (stereo unspecified), the MIC in the test with Escherichia coli is > 100 µg/mL; with Bacteroides fragilis [1] it was > 100 µg/mL; against Clostridium perfringens [2], 12.5 µg/mL (≈ 34.6 µM); in test [3], 50 µg/mL (≈ 138 µM); in the test with Finegoldia magna it was > 100 µg/mL; against Bacteroides fragilis [4], 50 µg/mL (≈ 138 µM). Further, the MIC was > 100 µg/mL with Klebsiella pneumoniae; 25 µg/mL (≈ 69.2 µM) in the test on Clostridium perfringens [5]; 100 µg/mL (≈ 277 µM) against Cutibacterium acnes [6]; 25 µg/mL (≈ 69.2 µM) against Staphylococcus aureus; > 100 µg/mL in the test with Proteus vulgaris; > 100 µg/mL in the test on Bacteroides fragilis [7]. Besides, the MIC was > 100 µg/mL in the test on Bacteroides fragilis [8]; 50 µg/mL (≈ 138 µM) with Cutibacterium acnes [9]; > 100 µg/mL in test [10]; > 100 µg/mL with Bacteroides fragilis [11]; 12.5 µg/mL (≈ 34.6 µM) against Anaerococcus prevotii.

Consider `O=C(c1ccc(Cl)cc1Cl)C(F)(Cn1ccnc1)c1ccccc1` (stereo unspecified), for which the minimum inhibitory concentration (MIC) against Escherichia coli is > 100 µg/mL; against Bacteroides fragilis [1], 50 µg/mL (≈ 138 µM); in the test on Clostridium perfringens [2], 3.1 µg/mL (≈ 8.53 µM); in [3], 25 µg/mL (≈ 68.8 µM); against Finegoldia magna, 25 µg/mL (≈ 68.8 µM); with Bacteroides fragilis [4], 50 µg/mL (≈ 138 µM). The MIC with Klebsiella pneumoniae was > 100 µg/mL; against Clostridium perfringens [5], 3.1 µg/mL (≈ 8.53 µM); in the test on Cutibacterium acnes [6], 25 µg/mL (≈ 68.8 µM); with Streptococcus pyogenes, 6.2 µg/mL (≈ 17.1 µM); against Staphylococcus aureus, 50 µg/mL (≈ 138 µM); against Proteus vulgaris, > 100 µg/mL. For the same molecule, the MIC in the test on Pseudomonas aeruginosa was > 100 µg/mL; in the test with Bacteroides fragilis [7] it was 50 µg/mL (≈ 138 µM); in the test on Bacteroides fragilis [8], 50 µg/mL (≈ 138 µM); in the test with Cutibacterium acnes [9] it was 25 µg/mL (≈ 68.8 µM); in [10], 25 µg/mL (≈ 68.8 µM); against Bacteroides fragilis [11], 50 µg/mL (≈ 138 µM). For the same molecule, in the test on Anaerococcus prevotii, inhibition of growth (MIC) required 6.2 µg/mL (≈ 17.1 µM).

With `C=C(C(=O)c1ccc(Cl)cc1Cl)c1ccccc1`, the minimum inhibitory concentration (MIC) is > 100 µg/mL against Escherichia coli; < 0.8 µg/mL against Bacteroides fragilis [1]; < 0.8 µg/mL in the test on Clostridium perfringens [2]; < 0.8 µg/mL in test [3]; < 0.8 µg/mL in the test with Finegoldia magna; < 0.8 µg/mL against Bacteroides fragilis [4]. Besides, the MIC in the test on Klebsiella pneumoniae is > 100 µg/mL; against Clostridium perfringens [5], < 0.8 µg/mL; with Cutibacterium acnes [6] it was < 0.8 µg/mL; in the test with Streptococcus pyogenes it was < 0.8 µg/mL; with Staphylococcus aureus, < 0.8 µg/mL; in the test on Proteus vulgaris, 6.2 µg/mL (≈ 22.4 µM). The minimum inhibitory concentration (MIC) in the test on Pseudomonas aeruginosa is > 100 µg/mL; in the test with Bacteroides fragilis [7], < 0.8 µg/mL; with Bacteroides fragilis [8], < 0.8 µg/mL; against Cutibacterium acnes [9] it was < 0.8 µg/mL; in test [10], < 0.8 µg/mL; in the test with Bacteroides fragilis [11], < 0.8 µg/mL. In the test on Anaerococcus prevotii, the minimal inhibitory concentration (MIC) was < 0.8 µg/mL.
